# Results: ChEMBL document CHEMBL1926614, “Substituted thiazoles V. synthesis and antitumor activity of novel thiazolo[2,3-b]quinazoline and pyrido[4,3-d]thiazolo[3,2-a]pyrimidine analogues” (2012)
# Assays:
# Format in all cases: functional
# HT-29 = experiment: Growth inhibition of human HT-29 cells at 10 uM after 48 hrs by coulter counting; details: HT-29, 48 h, read-out: GI
# Procedure, shortened: (§1)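 Single-dose primary screen across the full NCI 60-cell-line panel. Stocks were made in DMSO and diluted in PBS to a final DMSO below 1%. Cultures at 6 × 10⁴ cells/ml were run in duplicate wells alongside PBS/DMSO vehicle controls at 37 °C in humidified 5% CO₂. Data were expressed as percent growth of treated cells.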
# NCI-H460 = experiment: Growth inhibition of human NCI-H460 cells at 10 uM after 48 hrs by coulter counting; details: NCI-H460, 48 h, read-out: GI; procedure, shortened: as §1
# DU-145 = experiment: Growth inhibition of human DU145 cells at 10 uM after 48 hrs by coulter counting; details: DU-145, 48 h, read-out: GI; procedure, shortened: as §1
# HL-60(TB) = experiment: Growth inhibition of human HL-60(TB) cells at 10 uM after 48 hrs by coulter counting; details: HL-60, 48 h, read-out: GI
# Procedure, shortened: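 Test compound was dissolved in DMSO and diluted in phosphate-buffered saline to a final DMSO level below 1%. Dilutions were plated in duplicate with cell culture at 6 × 10⁴ cells/ml. Vehicle controls held PBS and DMSO at matching dilutions. Incubation was at 37 °C, humidified, under 5% CO₂. Data were reported as percent growth of treated cells.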
# T47D = experiment: Growth inhibition of human T47D cells at 10 uM after 48 hrs by coulter counting; details: read-out: GI
# Procedure, shortened: (§2)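 Single-dose screen in the NCI 60 human tumor cell line panel (nine subpanels). Compounds dissolved in DMSO and diluted in phosphate buffered saline, keeping final DMSO below 1%. Added in duplicate wells to cells at 6 × 10⁴ cells/ml. Controls held PBS and DMSO at matching dilutions. Incubated at 37 °C, humidified, 5% CO₂. Reported as percent growth of treated cells.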
# M14 = experiment: Growth inhibition of human M14 cells at 10 uM after 48 hrs by coulter counting; details: M14, 48 h, read-out: GI; procedure, shortened: as §1
# MOLT-4 = experiment: Growth inhibition of human MOLT4 cells at 10 uM after 48 hrs by coulter counting; details: MOLT-4, 48 h, read-out: GI; procedure, shortened: as §1
# NCI-H522 = experiment: Growth inhibition of human NCI-H522 cells at 10 uM after 48 hrs by coulter counting; details: NCI-H522, 48 h, read-out: GI; procedure, shortened: as §1
# UACC-62 = experiment: Growth inhibition of human UACC62 cells at 10 uM after 48 hrs by coulter counting; details: UACC-62, 48 h, read-out: GI; procedure, shortened: as §2
# CCRF-CEM = experiment: Growth inhibition of human CCRF-CEM cells at 10 uM after 48 hrs by coulter counting; details: read-out: GI; procedure, shortened: as §1
# U-251 = experiment: Growth inhibition of human U251 cells at 10 uM after 48 hrs by coulter counting; details: U-251, 48 h, read-out: GI; procedure, shortened: as §2
# HCC 2998 = experiment: Growth inhibition of human HCC2998 cells at 10 uM after 48 hrs by coulter counting; details: HCC 2998, 48 h, read-out: GI; procedure, shortened: as §1
# BT-549 = experiment: Growth inhibition of human BT549 cells at 10 uM after 48 hrs by coulter counting; details: BT-549, 48 h, read-out: GI; procedure, shortened: as §1
# MCF7 = experiment: Growth inhibition of human MCF7 cells at 10 uM after 48 hrs by coulter counting; details: MCF7, 48 h, read-out: GI; procedure, shortened: as §1
# A549 = experiment: Growth inhibition of human A549 cells at 10 uM after 48 hrs by coulter counting; details: A549, 48 h, read-out: GI; procedure, shortened: as §1
# [1] = Growth inhibition of human NCI-322M cells at 10 uM after 48 hrs by coulter counting; details: read-out: GI; procedure, shortened: as §1
# CAKI-1 = experiment: Growth inhibition of human Caki1 cells at 10 uM after 48 hrs by coulter counting; details: CAKI-1, 48 h, read-out: GI; procedure, shortened: as §1
# K562 = experiment: Growth inhibition of human K562 cells at 10 uM after 48 hrs by coulter counting; details: K562, 48 h, read-out: GI; procedure, shortened: as §1
# SK-MEL-2 = experiment: Growth inhibition of human SK-MEL-2 cells at 10 uM after 48 hrs by coulter counting; details: SK-MEL-2, 48 h, read-out: GI; procedure, shortened: as §1
# SNB-75 = experiment: Growth inhibition of human SNB75 cells at 10 uM after 48 hrs by coulter counting; details: SNB-75, 48 h, read-out: GI; procedure, shortened: as §1
# HOP-62 = experiment: Growth inhibition of human HOP62 cells at 10 uM after 48 hrs by coulter counting; details: HOP-62, 48 h, read-out: GI; procedure, shortened: as §1
# ACHN = experiment: Growth inhibition of human ACHN cells at 10 uM after 48 hrs by coulter counting; details: read-out: GI; procedure, shortened: as §1
# SNB-19 = experiment: Growth inhibition of human SNB19 cells at 10 uM after 48 hrs by coulter counting; details: SNB-19, 48 h, read-out: GI; procedure, shortened: as §1
# UACC-257 = experiment: Growth inhibition of human UACC257 cells at 10 uM after 48 hrs by coulter counting; details: UACC-257, 48 h, read-out: GI; procedure, shortened: as §2
# SK-MEL-28 = experiment: Growth inhibition of human SK-MEL-28 cells at 10 uM after 48 hrs by coulter counting; details: SK-MEL-28, 48 h, read-out: GI; procedure, shortened: as §1
# NCI-H23 = experiment: Growth inhibition of human NCI-H23 cells at 10 uM after 48 hrs by coulter counting; details: NCI-H23, 48 h, read-out: GI; procedure, shortened: as §1
# SK-MEL-5 = experiment: Growth inhibition of human SK-MEL-5 cells at 10 uM after 48 hrs by coulter counting; details: SK-MEL-5, 48 h, read-out: GI; procedure, shortened: as §1
# NCI/ADR-RES = experiment: Growth inhibition of human NCI/ADR-RES cells at 10 uM after 48 hrs by coulter counting; details: read-out: GI; procedure, shortened: as §1
# EKVX = experiment: Growth inhibition of human EKVX cells at 10 uM after 48 hrs by coulter counting; details: read-out: GI; procedure, shortened: as §1
# SF-295 = experiment: Growth inhibition of human SF295 cells at 10 uM after 48 hrs by coulter counting; details: SF-295, 48 h, read-out: GI; procedure, shortened: as §1
# HCT-116 = experiment: Growth inhibition of human HCT116 cells at 10 uM after 48 hrs by coulter counting; details: HCT-116, 48 h, read-out: GI; procedure, shortened: as §1
# A498 = experiment: Growth inhibition of human A498 cells at 10 uM after 48 hrs by coulter counting; details: A498, 48 h, read-out: GI; procedure, shortened: as §1
# KM12 = experiment: Growth inhibition of human KM12 cells at 10 uM after 48 hrs by coulter counting; details: KM12, 48 h, read-out: GI; procedure, shortened: as §1
# SF-268 = experiment: Growth inhibition of human SF268 cells at 10 uM after 48 hrs by coulter counting; details: SF-268, 48 h, read-out: GI; procedure, shortened: as §1
# UO-31 = experiment: Growth inhibition of human UO31 cells at 10 uM after 48 hrs by coulter counting; details: UO-31, 48 h, read-out: GI; procedure, shortened: as §2
# SF-539 = experiment: Growth inhibition of human SF539 cells at 10 uM after 48 hrs by coulter counting; details: SF-539, 48 h, read-out: GI; procedure, shortened: as §1
# MDA-MB-435 = experiment: Growth inhibition of human MDA-MB-435 cells at 10 uM after 48 hrs by coulter counting; details: MDA-MB-435, 48 h, read-out: GI; procedure, shortened: as §1
# OVCAR-4 = experiment: Growth inhibition of human OVCAR4 cells at 10 uM after 48 hrs by coulter counting; details: OVCAR-4, 48 h, read-out: GI; procedure, shortened: as §1
# IGROV-1 = experiment: Growth inhibition of human IGROV1 cells at 10 uM after 48 hrs by coulter counting; details: IGROV-1, 48 h, read-out: GI; procedure, shortened: as §1
# NCI-H226 = experiment: Growth inhibition of human NCI-H226 cells at 10 uM after 48 hrs by coulter counting; details: NCI-H226, 48 h, read-out: GI; procedure, shortened: as §1
# LOX IMVI = experiment: Growth inhibition of human LOXIMVI cells at 10 uM after 48 hrs by coulter counting; details: read-out: GI; procedure, shortened: as §1
# RPMI-8226 = experiment: Growth inhibition of human RPMI8226 cells at 10 uM after 48 hrs by coulter counting; details: RPMI-8226, 48 h, read-out: GI; procedure, shortened: as §1
compound,measurement,setting,value
COc1ccc(/C=C2\CCCC3=C2N=C2SC=CN2C3c2ccc(OC)c(OC)c2)cc1OC (configuration not stated),inhibition of growth at 10 µM,HT-29,> 10%
same,inhibition of growth at 10 µM,NCI-H460,> 10%
same,inhibition of growth at 10 µM,DU-145,> 10%
same,inhibition of growth at 10 µM,HL-60(TB),17.5%
same,inhibition of growth at 10 µM,T47D,> 10%
same,inhibition of growth at 10 µM,M14,> 10%
same,inhibition of growth at 10 µM,MOLT-4,> 10%
same,inhibition of growth at 10 µM,NCI-H522,10.3%
same,inhibition of growth at 10 µM,UACC-62,> 10%
same,inhibition of growth at 10 µM,CCRF-CEM,> 10%
same,inhibition of growth at 10 µM,U-251,> 10%
same,inhibition of growth at 10 µM,HCC 2998,14.9%
same,inhibition of growth at 10 µM,BT-549,> 10%
same,inhibition of growth at 10 µM,MCF7,> 10%
same,inhibition of growth at 10 µM,A549,> 10%
same,inhibition of growth at 10 µM,[1],> 10%
same,inhibition of growth at 10 µM,CAKI-1,> 10%
same,inhibition of growth at 10 µM,K562,> 10%
same,inhibition of growth at 10 µM,SK-MEL-2,> 10%
same,inhibition of growth at 10 µM,SNB-75,12.4%
same,inhibition of growth at 10 µM,HOP-62,> 10%
same,inhibition of growth at 10 µM,ACHN,> 10%
same,inhibition of growth at 10 µM,SNB-19,> 10%
same,inhibition of growth at 10 µM,UACC-257,10.5%
same,inhibition of growth at 10 µM,SK-MEL-28,> 10%
same,inhibition of growth at 10 µM,NCI-H23,> 10%
same,inhibition of growth at 10 µM,SK-MEL-5,> 10%
same,inhibition of growth at 10 µM,NCI/ADR-RES,> 10%
same,inhibition of growth at 10 µM,EKVX,> 10%
same,inhibition of growth at 10 µM,SF-295,> 10%
same,inhibition of growth at 10 µM,HCT-116,> 10%
same,inhibition of growth at 10 µM,A498,> 10%
same,inhibition of growth at 10 µM,KM12,> 10%
same,inhibition of growth at 10 µM,SF-268,> 10%
same,inhibition of growth at 10 µM,UO-31,27.9%
same,inhibition of growth at 10 µM,SF-539,> 10%
same,inhibition of growth at 10 µM,MDA-MB-435,> 10%
same,inhibition of growth at 10 µM,OVCAR-4,> 10%
same,inhibition of growth at 10 µM,IGROV-1,> 10%
same,inhibition of growth at 10 µM,NCI-H226,> 10%
same,inhibition of growth at 10 µM,LOX IMVI,16.4%
same,inhibition of growth at 10 µM,RPMI-8226,> 10%
